IDH1 mut inh = IDH1 R132H (human) inhibition | O75874 | IDH1 R132H reductase, diaphorase/resazurin fluorescence, 60 min | inhibition, % at 10 µM | 70,000 compounds, 0.18% hits | AID 624101; in the data active = inhibition above about 34%; inconclusive = no clear call, values can overlap the other calls; inactive = below about 11%;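 also: 0% = DMSO and 100% = no enzyme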
GASC1 inh = blocks human GASC-1 (KDM4C) demethylase activity | inhibition, % at 12.5 µM | 96,000 compounds, 0.15% hits | GST-KDM4C 2-372, H3K9me3 peptide, LANCE TR-FRET | AID 720574 | Q9H3R0;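 active = mean replicate inhibition above about 25%, with at least 55% of replicates also reaching it, limit read from the data, passing the limit was not always enough; inconclusive = only one of those two conditions met; inactive = neither condition met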
Target sequence (Q9H3R0 2-372 limits assumed): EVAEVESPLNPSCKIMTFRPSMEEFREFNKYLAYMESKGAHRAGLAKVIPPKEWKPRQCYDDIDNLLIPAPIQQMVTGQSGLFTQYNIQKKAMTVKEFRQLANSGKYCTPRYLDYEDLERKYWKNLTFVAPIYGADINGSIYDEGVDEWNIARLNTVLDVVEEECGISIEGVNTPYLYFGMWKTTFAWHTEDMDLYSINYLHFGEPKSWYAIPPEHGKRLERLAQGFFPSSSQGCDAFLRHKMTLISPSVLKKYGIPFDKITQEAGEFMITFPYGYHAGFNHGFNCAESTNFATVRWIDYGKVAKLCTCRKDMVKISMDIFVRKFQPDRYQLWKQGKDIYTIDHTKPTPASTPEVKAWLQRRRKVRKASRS
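Material: GST-tagged GASC-1 (JMJD2C) catalytic fragment, aa 2-372. Input: enzyme final amount 10 nM. Medium: HEPES buffer, pH 7.5, plus ascorbate. Reagent: H3K9me3 peptide substrate, Fe(II), 2-oxoglutarate. Doses: single dose. Times: reaction 30 min RT, detection step 1 h RT. Measured by: LANCE TR-FRET. Evaluation: Fall in 671/618 emission ratio as inhibition.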
T cruzi growth-1 = inhibitors of T. cruzi proliferation. inhibition, % at 8.34 µM. T. cruzi beta-gal in NIH3T3, GalScreen luminescence, 90 h. AID 624255. 77,000 compounds, 5.9% hits;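 active = mean inhibition above about 93%, with at least 55% of replicates each passing it, limit read from the data, passing the limit was not always enough; inconclusive = only one of those two conditions holds; inactive = neither condition holds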
Pf Dd2 growth = P. falciparum Dd2 growth inhibition; SYBR Green, 72 h; stronger effect = lower value; activity change, % at 10 µM; 94,000 compounds, 2.3% hits; AID 1159554; in the data active = activity change below about -80%; inconclusive = no clear call, values can overlap the other calls
T cruzi growth-2 = Trypanosoma cruzi proliferation inhibition; shares compounds with T cruzi growth-1; T. cruzi beta-gal in NIH3T3, GalScreen luminescence, 90 h; inhibition, % at 8.35 µM; 5,600 compounds, 72% hits;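 active = mean replicate inhibition above about 95% and at least 55% of replicates individually reaching it, limit read from the data; inconclusive = only one of the two criteria is met; inactive = neither criterion is met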
T cruzi growth-3 = blocks T. cruzi growth in NIH3T3 host cells; shares compounds with T cruzi growth-1; T. cruzi beta-gal in NIH3T3, GalScreen luminescence, 90 h; inhibition, % at 2.09 µM; 5,600 compounds, 21% hits;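 active = mean inhibition above about 95%, with at least 55% of replicates also reaching it, limit read from the data; inconclusive = meets just one of the two conditions; inactive = meets neither condition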;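 also: plate controls were neutral control median for no effect and positive control median for full effect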
NIH3T3 tox = kills mouse NIH/3T3 fibroblasts; shares compounds with T cruzi growth-1; NIH/3T3 viability, CellTiter-Glo ATP luminescence, 90 h; cytotoxicity (signal decrease), % at 8.35 µM; 5,600 compounds, 14% hits;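 active = mean signal decrease across replicates above about 35% based on untreated-well scatter, with enough replicates individually passing, limit read from the data; inconclusive = no rule stated though some were filed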;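 also: 0% = median of neutral control wells and 100% = median of positive control wells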
3T3 cytotox 2 = kills mouse NIH/3T3 fibroblasts. AID 651744. shares compounds with T cruzi growth-1. 5,600 compounds, 56% hits. inhibition, % at 24.9 µM. NIH/3T3 viability, CellTiter-Glo ATP luminescence, 90 h;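 active = mean loss of cell viability signal at or above a set limit, and enough replicates individually reaching it; inconclusive = meets only the mean limit or only the replicate share; inactive = meets neither condition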;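 also: 0% = median of neutral control wells and 100% = median of positive control wells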
Starred values were filed as active, the others as inactive; u = inconclusive; x = not tested or not shown. Sampled rows, rich in hits. Any-hit rate of the full collection: about 5.8%.

SMILES	IDH1 mut inh	GASC1 inh	T cruzi growth-1	Pf Dd2 growth	T cruzi growth-2	T cruzi growth-3	NIH3T3 tox	3T3 cytotox 2
Cc1ccc2oc(-c3cccc(NC(=O)COc4ccccc4C)c3C)nc2c1	0	x	x	x	x	x	x	x
CO[C@H]1CN(C)C(=O)c2ccc(NC(=O)NC(C)C)cc2OC[C@H](C)N(CC2CC2)C[C@H]1C	-1	0	4	-6	x	x	x	x
C[C@H](O)C#Cc1ccc([C@H]2[C@H]3CN(C(=O)c4ccncc4)CCCCN3[C@H]2CO)cc1	x	1	101*	17	-4	1	-9	11
C[C@@H]1CCCCO[C@H](CN(C)S(=O)(=O)c2ccccc2)[C@H](C)CN([C@H](C)CO)C(=O)c2cc(NC(=O)Nc3cccc4ccccc34)ccc2O1	2	-3	108*	-71	106*	110*	12	u
O=C(Nc1ccc2c(c1)OCO2)N[C@H]1C=C[C@H](CC(=O)N2CCN(c3ccccc3)CC2)O[C@@H]1CO	0	0	-3	6	x	x	x	x
CN(C)CC(=O)N1[C@@H]2c3ccc(-c4ccccc4)c(=O)n3C[C@H]1[C@H](CO)[C@H]2C(=O)N1CCOCC1	x	2	-2	22	x	x	x	x
CCCC#Cc1ccc([C@H]2[C@H]3CN(Cc4ccncc4)CCCCN3[C@H]2CO)cc1	x	-1	95*	-25	105*	56	42*	81*
CC(C)CC#Cc1ccc2c(c1)O[C@H](CN(C)Cc1cncnc1)[C@@H](C)CN([C@H](C)CO)S2(=O)=O	-3	2	103*	-32	94	106*	47*	61*
C[C@@H]1CCCCO[C@@H](CN(C)C(=O)Nc2cccc3ccccc23)[C@H](C)CN([C@H](C)CO)C(=O)c2cc(NC(=O)c3ccccc3)ccc2O1	x	-2	103*	-59	101*	u	-18	-6
CCNC(=O)C[C@H]1CC[C@H]2[C@@H](COc3ccc(NC(=O)Nc4cccc(OC)c4)cc3C(=O)N2C)O1	x	0	27	5	x	x	x	x
Cc1ccc(-c2ccc3c(c2)O[C@H](CN(C)Cc2cccnc2)[C@H](C)CN([C@@H](C)CO)S3(=O)=O)cc1	4	-1	108*	-39	97*	80	46*	95*
COc1cccc(S(=O)(=O)N2CCCCN3[C@H](CO)[C@H](c4ccc(-c5cccnc5)cc4)[C@@H]3C2)c1	x	-1	118*	13	103*	66	-8	24
N#C[C@H]1[C@@H](c2ccc(-c3cccc(F)c3)cc2)[C@H](CO)N1C(=O)NC1CCCC1	x	-1	93	20	x	x	x	x
C/C=C/c1ccc([C@H]2[C@H](CO)N3CCCCN(S(=O)(=O)c4cccc(C)c4)C[C@@H]23)cc1	x	0	118*	-10	107*	75	27	105*
CCC(=O)N1CC2(C1)[C@H](c1ccc(-c3ccccc3)cc1)[C@@H](CO)N2C(C)=O	x	0	x	-11	x	x	x	x
C[C@H](CO)N1C[C@H](C)[C@H](CN(C)Cc2ccc(Oc3ccccc3)cc2)Oc2c(NC(=O)Nc3cccc4ccccc34)cccc2C1=O	-1	-5	98*	-78	99*	109*	19	u
COc1ccc(NC(=O)Nc2ccc3c(c2)C(=O)N([C@H](C)CO)C[C@@H](C)[C@@H](CN(C)S(=O)(=O)c2cccs2)OCCCC[C@@H](C)O3)cc1	-2	-3	x	-44	x	x	x	x
CC(=O)Nc1ccc(OCC(=O)Nc2ccc(Cl)c(Cl)c2)cc1	0	x	x	x	x	x	x	x
COCC#Cc1ccc2c(c1)O[C@@H](CN(C)CC1CCCC1)[C@H](C)CN([C@@H](C)CO)S2(=O)=O	0	-1	106*	u	96*	46	21	104*
C[C@@H]1CN([C@@H](C)CO)S(=O)(=O)c2ccc(/C=C/c3ccccc3)cc2O[C@@H]1CN(C)Cc1ccccc1	0	-1	100*	-7	97*	110*	17	81*
CC(C)C(=O)Nc1ccc2c(c1)C(=O)N(C)[C@@H]1CC[C@H](CC(=O)O)O[C@@H]1CO2	x	2	-14	-60	x	x	x	x
COc1ccc(S(=O)(=O)Nc2ccc3c(c2)C(=O)N([C@H](C)CO)C[C@H](C)[C@@H](CN(C)C(=O)NC(C)C)O3)cc1	0	0	-33	10	x	x	x	x
OC[C@@H]1[C@H](c2ccc(-c3ccc(F)cc3)cc2)[C@@H]2CN(CCC(F)(F)F)CCCCN12	x	-1	u	2	105*	95	40*	105*
COC(=O)CCCCCCC(=O)N/N=C/CNC(=O)OC(C)(C)C	0	x	x	x	x	x	x	x
C[C@@H]1CN([C@@H](C)CO)C(=O)Cc2cc(NS(=O)(=O)c3ccc(F)cc3)ccc2O[C@@H]1CN(C)Cc1ccccc1	x	1	94	-20	x	x	x	x
SMILES	IDH1 mut inh	GASC1 inh	T cruzi growth-1	Pf Dd2 growth	T cruzi growth-2	T cruzi growth-3	NIH3T3 tox	3T3 cytotox 2
O=C(COc1cc(Cl)c(Cl)cc1Cl)Nc1ccccc1[N+](=O)[O-]	0	x	x	x	x	x	x	x
CNC[C@H]1Oc2cc(C#Cc3ccccc3OC)ccc2S(=O)(=O)N([C@H](C)CO)C[C@@H]1C	0	-5	101*	x	107*	86	20	104*
COCC#Cc1ccc2c(c1)O[C@@H](CN(C)C(=O)Nc1ccc(OC)cc1)[C@@H](C)CN([C@H](C)CO)S2(=O)=O	0	-2	-21	-18	x	x	x	x
C[C@@H]1CN([C@H](C)CO)C(=O)c2cccc(NC(=O)c3ccncc3)c2O[C@H]1CN(C)Cc1ccncc1	2	0	80	-35	x	x	x	x
C[C@@H]1CN([C@H](C)CO)C(=O)c2cc(NC(=O)Nc3ccc(C(F)(F)F)cc3)ccc2O[C@@H](C)CCCCO[C@@H]1CN(C)Cc1ccc2c(c1)OCO2	x	1	u	-60	94	120*	u	102*
C[C@H](CO)N1C[C@H](C)[C@@H](CN(C)Cc2ccccc2)Oc2ccc(NC(=O)c3ccncc3)cc2CC1=O	3	0	68	8	x	x	x	x
C[C@H]1CN([C@@H](C)CO)C(=O)c2cccc(NC(=O)Nc3ccc(F)cc3)c2O[C@@H]1CN(C)Cc1ccc(-c2ccccc2)cc1	3	-1	71	2	x	x	x	x
COc1ccc(S(=O)(=O)N(C)C[C@H]2Oc3c(NC(=O)Nc4ccc5c(c4)OCO5)cccc3C(=O)N([C@H](C)CO)C[C@H]2C)cc1	1	1	8	-14	x	x	x	x
CCN1[C@H](C(=O)NCCCN(C)C)[C@@H](CO)[C@@H]2Cn3c(ccc(-c4ccccc4OC)c3=O)[C@@H]21	x	1	x	-17	x	x	x	x
CCC(=O)N1C[C@@H]2[C@H](c3ccccc31)[C@@H](CO)N2C(=O)CC	x	-4	102*	-76	7	3	-11	-13
C[C@H]1CN([C@@H](C)CO)C(=O)c2cccc(NC(=O)c3nc4ccccc4s3)c2O[C@H]1CN(C)Cc1ccc(Cl)c(Cl)c1	x	-4	97*	-57	112*	73	47*	54*
